Values after ≈ are worked out from the molar mass of the structure shown. Active and inactive are the calls of the source. No cut-off for these calls is given here.
Legend:
Staphylococcus aureus [1] = test: Antibacterial activity against methicillin-resistant Staphylococcus aureus USA300 after 20 hrs at pH 6.8 to 8 by microdilution method; type: functional
In short: (§1)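 MIC = lowest concentration with no detectable growth. pH series run at pH 6.8, 7.4 and 8.0. Daptomycin wells carried 2 mM Ca²⁺. Repeated by different investigators on different dates.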

Pseudomonas aeruginosa [2] = test: Antibacterial activity against Pseudomonas aeruginosa PAO1 after 20 hrs by microdilution method; type: functional; conditions: PAO1, 20 h
In short: (§2)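 Incubated ~20 h at 37°C, then read at 630 nm. MIC is the lowest concentration with no detectable growth. Daptomycin assays had 2 mM Ca²⁺ added to the medium. Repeated several times by different investigators.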

Staphylococcus aureus [3] = test: Antibacterial activity against Staphylococcus aureus Mu50 after 20 hrs by microdilution method; type: functional; conditions: Mu50, 20 h; in short: as §2
Staphylococcus aureus [4] = test: Inhibition of surface attachment by methicillin-resistant Staphylococcus aureus USA300 assessed as reduction in biofilm formation after 4 hrs by XTT assay; type: functional
Staphylococcus aureus [5] = test: Antibacterial activity against Staphylococcus aureus Newman after 20 hrs by microdilution method; type: functional; in short: as §2
Escherichia coli [6] = test: Antibacterial activity against Escherichia coli ATCC 25922 after 20 hrs by microdilution method; type: functional; conditions: ATCC 25922, 20 h; in short: as §2
Staphylococcus aureus [7] = test: Ratio of MIC for methicillin-resistant Staphylococcus aureus USA300 in presence of 100 mM NaCl to MIC for methicillin-resistant Staphylococcus aureus USA300 in absence of 100 mM NaCl; type: functional
In short: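 Broth microdilution MIC against S. aureus USA300 in TSB with and without 100 mM NaCl. Inoculum 10⁶ CFU/mL exponential-phase cells, ~20 h at 37°C, OD630 read-out, no-growth endpoint. Ratio of MIC with salt to MIC without salt.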

Staphylococcus aureus [8] = test: Antibacterial activity against Staphylococcus aureus USA400 after 20 hrs by microdilution method; type: functional; conditions: USA400, 20 h; in short: as §2
Staphylococcus aureus [9] = test: Antibacterial activity against Staphylococcus aureus UAMS-1 after 20 hrs by microdilution method; type: functional; conditions: UAMS-1, 20 h; in short: as §2
[10] = Hemolytic activity against human RBC after 1 hr; type: ADME, cell-based, Erythrocyte; conditions: human red blood cells
In short: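 Human red blood cells were washed three times in normal saline (800 g, 10 min) and made up as a 2% suspension. After centrifugation, supernatant absorbance was read at 545 nm. Lysis was set at 100% for 1% Triton X-100 and 0% for untreated cells; HL50 is the 50% hemolytic concentration.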

Staphylococcus aureus [11] = test: Antibacterial activity against Staphylococcus aureus USA200 after 20 hrs by microdilution method; type: functional; conditions: USA200, 20 h; in short: as §2
Staphylococcus aureus [12] = test: Antibacterial activity against methicillin-resistant Staphylococcus aureus USA300 after 20 hrs by microdilution method; type: functional; conditions: USA300, 20 h; in short: as §1
[13] = Retention time of the compound by HPLC method; type: physicochemical
[14] = Therapeutic index, ratio of HC50 for human RBC to MIC for methicillin-resistant Staphylococcus aureus USA300; conditions: human red blood cells, read-out: TI
In short: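 Supernatant hemoglobin read at 545 nm; 1% Triton X-100 = 100% lysis, untreated = 0%. HL50 divided by USA300 MIC gives the selectivity index.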

Klebsiella pneumoniae = test: Antibacterial activity against Klebsiella pneumoniae ATCC 13883 after 20 hrs by microdilution method; type: functional; conditions: ATCC 13883, 20 h; in short: as §2
Staphylococcus aureus [15] = test: Induction of membrane damage in methicillin-resistant Staphylococcus aureus USA300 measured up to 90 mins by propidium iodide staining based fluorescence spectroscopic analysis
Staphylococcus aureus [16] = test: Inhibition of methicillin-resistant Staphylococcus aureus USA300 preformed biofilms after 24 hrs by XTT assay; type: functional
In short: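 USA300 biofilms formed for 24 h on polystyrene wells, washed, then treated with compounds for 24 h. Remaining biofilm quantified by XTT reduction (2 h, 37°C, absorbance 450 nm, medium-plus-XTT blank). Compared with untreated control.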

Pseudomonas aeruginosa [17] = test: Antibacterial activity against Pseudomonas aeruginosa PAO1 after overnight incubation by broth microdilution method; type: functional
Staphylococcus aureus [18] = test: Induction of membrane damage in methicillin-resistant Staphylococcus aureus USA300 measured for 90 mins by propidium iodide staining based fluorescence spectroscopic analysis; type: functional
Escherichia coli [19] = test: Antibacterial activity against Escherichia coli K-12 after overnight incubation by broth microdilution method; type: functional
Staphylococcus aureus [20] = test: Antibacterial activity against methicillin-resistant Staphylococcus aureus USA300 LAC after overnight incubation by broth microdilution method; type: functional; in short: as §1

For `CCCC(CCC)(c1c[nH]c2cc(C3=NCCN3)ccc12)c1c[nH]c2cc(C3=NCCN3)ccc12.CS(=O)(=O)O.CS(=O)(=O)O`, the Activity (Staphylococcus aureus [1]) was “Active”, the MIC (Pseudomonas aeruginosa [2]) was over 50 µM and the MIC (Staphylococcus aureus [3]) was 3.1 µM. For the same compound, the “inhibition (INH)” value (Staphylococcus aureus [4]) was 40%, the MIC (Staphylococcus aureus [5]) was 3.1 µM and the MIC (Escherichia coli [6]) was over 50 µM. For the same compound, the Ratio (Staphylococcus aureus [7]) was “<=2”, the MIC (Staphylococcus aureus [8]) was 3.1 µM and the MIC (Staphylococcus aureus [9]) was 12.5 to 25 µM. It also gave an HC50 at 1 h [10] of 150 µM, an MIC (Staphylococcus aureus [11]) of under 1.5 µM and an MIC (Staphylococcus aureus [12]) of 1.6 to 3.1 µM. It also gave a Retention_time [13] of 12.102 min, a selectivity ratio [14] of 48 to 96 and an MIC (Klebsiella pneumoniae) of over 50 µM. For the same compound, the Activity (Staphylococcus aureus [15]) was “Active” and the “inhibition (INH)” value (Staphylococcus aureus [16]) was 50%.
Work on `Cl.Clc1cccc(Cl)c1C(c1c[nH]c2ccc(C3=NCCN3)cc12)c1c[nH]c2ccc(C3=NCCN3)cc12` yielded an MIC (Pseudomonas aeruginosa [2]) of over 50 µM, an MIC (Escherichia coli [6]) of over 50 µM and an HC50 at 1 h [10] of over 600 µM. The MIC (Staphylococcus aureus [12]) was 12.5 µM, the Retention_time [13] was 10.537 min and the selectivity ratio [14] was over 48. The MIC (Klebsiella pneumoniae) was over 50 µM.
For `CS(=O)(=O)O.CS(=O)(=O)O.NCc1ccc2c(C3(c4c[nH]c5cc(CN)ccc45)CCCCC3)c[nH]c2c1`, the MIC (Pseudomonas aeruginosa [2]) was over 50 µM, the MIC (Escherichia coli [6]) was over 50 µM and the HC50 at 1 h [10] was 75 to 150 µM. For the same compound, the MIC (Staphylococcus aureus [12]) was 6.2 to 12.5 µM, the Retention_time [13] was 10.788 min and the selectivity ratio [14] was 12 to 24. The MIC (Klebsiella pneumoniae) was over 50 µM.
In the case of `CS(=O)(=O)O.CS(=O)(=O)O.c1cc2c(C3(c4c[nH]c5cc(C6=NCCN6)ccc45)CCCCC3)c[nH]c2cc1C1=NCCN1`, the MIC (Pseudomonas aeruginosa [2]) is reported as over 50 µM, the MIC (Staphylococcus aureus [3]) is reported as 6.2 µM and the MIC (Staphylococcus aureus [5]) is reported as 6.2 µM. For the same compound, the MIC (Escherichia coli [6]) was over 50 µM, the Ratio (Staphylococcus aureus [7]) was “<=2” and the MIC (Staphylococcus aureus [8]) was 6.2 µM. For the same compound, the MIC (Staphylococcus aureus [9]) was 25 µM, the HC50 at 1 h [10] was 150 to 300 µM and the MIC (Staphylococcus aureus [11]) was 6.2 µM. The MIC (Pseudomonas aeruginosa [17]) was 100 µM, the MIC (Staphylococcus aureus [12]) was 6.2 µM and the Retention_time [13] was 11.276 min. For the same compound, the Activity (Staphylococcus aureus [18]) was “Active”, the MIC (Escherichia coli [19]) was over 200 µM and the MIC (Staphylococcus aureus [20]) was 6.2 µM. The selectivity ratio [14] was 24 to 48 and the MIC (Klebsiella pneumoniae) was over 50 µM.
With `CS(=O)(=O)O.CS(=O)(=O)O.c1cc2c(Cc3c[nH]c4cc(C5=NCCN5)ccc34)c[nH]c2cc1C1=NCCN1` the MIC (Pseudomonas aeruginosa [2]) was over 50 µM, the MIC (Escherichia coli [6]) was over 50 µM and the HC50 at 1 h [10] was 1300 µM. For the same compound, the MIC (Staphylococcus aureus [12]) was 50 µM, the Retention_time [13] was 9.215 min and the selectivity ratio [14] was 26. It also gave an MIC (Klebsiella pneumoniae) of over 50 µM.
For `CCCCCCCCCC(=O)N[C@@H](Cc1c[nH]c2ccccc12)C(=O)N[C@@H](CC(N)=O)C(=O)N[C@@H](CC(=O)O)C(=O)N[C@@H]1C(=O)NCC(=O)N[C@@H](CCCN)C(=O)N[C@@H](CC(=O)O)C(=O)N[C@H](C)C(=O)N[C@@H](CC(=O)O)C(=O)NCC(=O)N[C@H](CO)C(=O)N[C@@H]([C@H](C)CC(=O)O)C(=O)N[C@@H](CC(=O)c2ccccc2N)C(=O)O[C@@H]1C` [DAPTOMYCIN], the MIC (Staphylococcus aureus [3]) was 3.1 µM (≈ 5.02 µg/mL), the MIC (Staphylococcus aureus [8]) was 0.78 µM (≈ 1.26 µg/mL) and the MIC (Staphylococcus aureus [9]) was over 12.5 µM. For the same compound, the MIC (Staphylococcus aureus [11]) was 0.78 µM (≈ 1.26 µg/mL), the MIC (Staphylococcus aureus [12]) was 0.78 µM (≈ 1.26 µg/mL) and the Activity (Staphylococcus aureus [18]) was “Active”.
For `CS(=O)(=O)O.CS(=O)(=O)O.Clc1cccc(Cl)c1C(c1c[nH]c2cc(C3=NCCN3)ccc12)c1c[nH]c2cc(C3=NCCN3)ccc12`, the MIC (Pseudomonas aeruginosa [2]) was over 50 µM, the MIC (Staphylococcus aureus [3]) was over 25 µM and the MIC (Staphylococcus aureus [5]) was 12.5 µM. For the same compound, the MIC (Escherichia coli [6]) was over 50 µM, the Ratio (Staphylococcus aureus [7]) was “<=2” and the MIC (Staphylococcus aureus [8]) was 12.5 µM. The MIC (Staphylococcus aureus [9]) was over 25 µM, the HC50 at 1 h [10] was 300 µM and the MIC (Staphylococcus aureus [11]) was 12.5 µM. For the same compound, the MIC (Staphylococcus aureus [12]) was 6.2 to 12.5 µM, the Retention_time [13] was 10.973 min and the Activity (Staphylococcus aureus [18]) was “Active”. For the same compound, the selectivity ratio [14] was 24 to 48 and the MIC (Klebsiella pneumoniae) was over 50 µM.
In the case of `CS(=O)(=O)O.CS(=O)(=O)O.Clc1ccc(C(c2c[nH]c3cc(C4=NCCN4)ccc23)c2c[nH]c3cc(C4=NCCN4)ccc23)c(Cl)c1`, the MIC (Pseudomonas aeruginosa [2]) is reported as 25 to 50 µM, the MIC (Escherichia coli [6]) is reported as 12.5 µM and the HC50 at 1 h [10] is reported as 40 µM. For the same compound, the MIC (Staphylococcus aureus [12]) was 3.1 to 6.2 µM, the Retention_time [13] was 11.924 min and the selectivity ratio [14] was 12. The MIC (Klebsiella pneumoniae) was over 50 µM.

Source: ChEMBL document CHEMBL3875203, “Small molecule mimics of DFTamP1, a database designed anti-Staphylococcal peptide” (Bioorg Med Chem, 2017)
